# Assay results gathered from unrelated publications.
# Lines come from different studies, so protocols differ.
# Target: Serine/threonine-protein kinase tousled-like 2 (TLK2, Homo sapiens, UniProt Q86UE8)
SMILES,test,conditions,quantity,result
C[C@H](c1ccc(F)cc1)N(Cc1cccc(C(=O)O)c1)C(=O)c1cnc2ccccc2c1,"cell-free assay, competition with immobilised ligand",1 µM,remaining binding,97%
CC(C)(C)c1nc(-c2cccc(NS(=O)(=O)c3c(F)cccc3F)c2F)c(-c2ccnc(N)n2)s1,"enzyme activity, inhibitor, radiometric",1 µM,remaining activity,96%
CCCS(=O)(=O)Nc1ccc(F)c(C(=O)c2c[nH]c3ncc(-c4ccc(Cl)cc4)cc23)c1F,"enzyme activity, inhibitor",1 µM,inhibition,< 10%
Cc1cc(NC(=O)c2cccc3cc(-c4cccc5[nH]nc(N)c45)ccc23)ccc1F,"enzyme activity, inhibitor",0.1 µM,activity vs control,100%
Cc1ccc(NC(=O)c2ccc(C)c(C(F)(F)F)c2)cc1C#Cc1nn(C2CCC(O)CC2)c2ncnc(N)c12 (stereo not drawn),cell-free assay,10 µM,remaining signal,93%
Cc1ccc(Nc2nccc(N(C)c3ccc4c(C)n(C)nc4c3)n2)cc1S(N)(=O)=O,"cell-free assay, inhibitor",0.5 µM,remaining signal,85.6%
CC(C)(O)[C@H]1CC[C@H](Nc2ccc3ncc(-c4cccc(C(F)(F)F)c4)n3n2)CC1,"enzyme activity, inhibitor",1 µM,remaining activity,103%
CCCCN(CCCC)C(=O)CN1C[C@@H](c2cc(OC)c3c(c2)OCO3)[C@H](C(=O)O)[C@H]1CC(C)(C)CCC,"cell-free assay, competition with immobilised ligand",1 µM,remaining binding,100%
CCN(CC)c1ccc(C2=NNC(=O)CC2C)cc1[N+](=O)[O-] (stereo not drawn),"enzyme activity, inhibitor",10 µM,remaining activity,82%
CNC(=O)Nc1ccc2c(c1)CC[C@@]21OC(=O)N(CC(=O)N(Cc2ccc(F)cc2)[C@@H](C)C(F)(F)F)C1=O,"cell-free assay, competition with immobilised ligand",1 µM,remaining binding,100%
COc1cc(Cl)c(C(=O)N[C@@H](CN[C@H]2CC[C@@H](N)CC2)Cc2ccc(C#N)cc2)cc1-c1ccc(CN[C@H](C)c2ccc(C)cc2)o1,"enzyme activity, inhibitor",1 µM,remaining activity,94%
Nc1ncnc2occ(-c3ccc(NC(=O)Nc4cc(C(F)(F)F)ccc4F)cc3)c12,"cell-free assay, inhibitor",20 µM,remaining signal,89%
O=C1NC(=O)c2cc(Nc3ccc(F)cc3)c(Nc3ccc(F)cc3)cc21,cell-free assay,0.5 µM,remaining signal,93.5%
CCCOc1ccc([C@H]2[C@H](C(=O)O)[C@@H](c3ccc4c(c3)OCO4)CN2CC(=O)Nc2c(CC)cccc2CC)cc1,"cell-free assay, competition with immobilised ligand",1 µM,remaining binding,94%
CNC(=O)c1cc(Oc2ccc(NC(=O)Nc3ccc(Cl)c(C(F)(F)F)c3)cc2)ccn1,"enzyme activity, inhibitor",0.3 µM,inhibition,-9%
O=C(NC[C@@H]1[C@H]2CN(C(=O)OCc3cc(C(F)(F)F)cc(C(F)(F)F)c3)C[C@@H]12)c1ccc2[nH]nnc2c1,"cell-free assay, competition with immobilised ligand",1 µM,remaining binding,90%
COc1cc2c(N3CCN(C(=O)Nc4ccc(OC(C)C)cc4)CC3)ncnc2cc1OCCCN1CCCCC1,cell-free assay,0.5 µM,remaining signal,96.2%
O=C(Nc1cnn(-c2csc(C(=O)NC3COC3)c2)c1)Nc1c(F)cccc1Cl,"enzyme activity, inhibitor",5 µM,remaining activity,109%
c1ccc(CNc2nc(N3CCOc4ccccc43)nc3c2CCCC3)cc1,"target engagement in cells, inhibitor, chemoproteomics",20 mM,inhibition,-6.8%
CCC(=O)N[C@@H]1CC[C@H](C(=O)N(C)c2ccc(-c3nc4ccccc4o3)cc2)C1,"cell-free assay, competition with immobilised ligand",1 µM,remaining binding,100%
COc1cc(Nc2c(C#N)cnc3cc(OCCCN4CCN(C)CC4)c(OC)cc23)c(Cl)cc1Cl,cell-free assay,0.5 µM,remaining signal,92.2%
